# Source: ChEMBL document CHEMBL1143201 (Bioorg Med Chem, 2008)
# The source made the active and inactive calls. The calls are words filed in the database; no cut-off is given here.
# Experiments:
# Format in all cases: cell-based
# [1] = target: T1, Muscarinic acetylcholine receptor M1 (Homo sapiens) (UniProt P11229); assay: (§1) Displacement of [3H]NMS from human muscarinic M1 receptor expressed in CHO cells by wash-resistant binding method
# T1 sequence (whole entry): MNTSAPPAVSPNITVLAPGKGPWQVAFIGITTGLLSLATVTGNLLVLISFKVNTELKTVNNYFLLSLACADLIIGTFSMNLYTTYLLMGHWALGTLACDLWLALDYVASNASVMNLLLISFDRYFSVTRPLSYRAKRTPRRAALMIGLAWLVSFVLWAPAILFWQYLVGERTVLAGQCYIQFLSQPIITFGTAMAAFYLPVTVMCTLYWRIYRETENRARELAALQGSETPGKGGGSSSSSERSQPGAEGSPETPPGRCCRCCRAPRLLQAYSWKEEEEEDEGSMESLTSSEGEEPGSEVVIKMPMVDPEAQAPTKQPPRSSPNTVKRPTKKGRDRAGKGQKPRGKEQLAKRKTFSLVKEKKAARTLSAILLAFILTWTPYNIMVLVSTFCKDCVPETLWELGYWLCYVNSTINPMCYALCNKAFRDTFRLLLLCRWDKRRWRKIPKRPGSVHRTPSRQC
# Method in brief: (§2)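 Human M1-transfected CHO cells in Hepes buffer were preincubated with test ligand. Each wash was a ~50-volume buffer dilution and centrifugation, done three times in all. Washed cells were resuspended, given [3H]NMS, and incubated 1 h at 37 °C. Bound radioactivity was then taken by filtration and scintillation counting; pIC50 derived.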
# [2] = target: T2, Muscarinic acetylcholine receptor M1 (Homo sapiens, UniProt P11229); assay: Displacement of [3H]NMS from human muscarinic M1 receptor expressed in CHO cells in continuous presence of radioligand
# T2 sequence (P11229 whole entry): T1 sequence (whole entry)
# Method in brief: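 CHO cells stably expressing human M1 receptor, grown in DMEM with 10% bovine calf serum and geneticin, trypsinized 4 days after subculture and washed into Hepes buffer. Cells incubated 1 h at 37 °C with 0.14–0.20 nM [3H]NMS plus increasing analog concentrations. Atropine defined nonspecific binding. Ended by rapid GF/B filtration and ice-cold saline washes, then scintillation counting; pIC50 reported.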
# [3] = target: T2, Muscarinic acetylcholine receptor M1; assay: as §1; method in brief: as §2
# [4] = target: T2, Muscarinic acetylcholine receptor M1; assay: Displacement of [3H]NMS from human muscarinic M1 receptor expressed in CHO cells at pH 8 in continuous presence of radioligand
# Method in brief: (§3)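 CHO cells stably transfected with human M1 gene, grown in DMEM with 10% bovine calf serum and geneticin, harvested by mild trypsinization 4 days after subculture, washed in Hepes medium. Buffer acidified to pH 6.0 or set to pH 8.0. Cells incubated 1 h at 37 °C with 0.14–0.20 nM [3H]NMS plus increasing analog concentrations. Nonspecific binding defined with 10 µM atropine. Filtration, saline washes, scintillation counting; pIC50 derived.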
# [5] = target: T2, Muscarinic acetylcholine receptor M1; assay: Displacement of [3H]NMS from human muscarinic M1 receptor expressed in CHO cells at pH 8 by wash-resistant binding method
# Method in brief: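 Human M1-transfected CHO cells preincubated with increasing analog concentrations in pH 8.0 buffer. Each wash is ~50 vol buffer dilution then centrifugation, done three times in total. Pellet resuspended in buffer with [3H]NMS for 1 h at 37 °C. Bound radioactivity collected by rapid filtration and scintillation counting. Result expressed as pIC50 of residual inhibition.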
# [6] = target: T1, Muscarinic acetylcholine receptor M1 (Homo sapiens); assay: (§4) Displacement of [3H]NMS from human muscarinic M1 receptor expressed in CHO cells at pH 6 by wash-resistant binding method
# Method in brief: (§5)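 Washout paradigm run in binding buffer acidified to pH 6.0, on CHO cells stably carrying human M1 receptor. After ligand preincubation, cells went through three rounds of ~50-volume dilution plus centrifugation, then resuspension with [3H]NMS for 1 h at 37 °C. Residual bound label was measured by filtration and scintillation counting; pIC50 derived.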
# [7] = target: T2, Muscarinic acetylcholine receptor M1; assay: Displacement of [3H]NMS from human muscarinic M1 receptor expressed in CHO cells at pH 6 in continuous presence of radioligand; method in brief: as §3
# [8] = target: T2, Muscarinic acetylcholine receptor M1; assay: as §4; method in brief: as §5
Structure (SMILES),Activity [1],IC50 [2] [nM],IC50 [3] [nM],further results
CN1CCC=C(c2nsnc2OCC(=O)O)C1,inactive,617,–,–
CN1CCC=C(c2nsnc2OCCCCn2ccnc2)C1,–,871,52500,IC50 [4]: 871 nM; IC50 [5]: 53700 nM; Activity [6]: inactive; IC50 [7]: 2290 nM
CN1CCC=C(c2nsnc2OCCCCN)C1,inactive,77600,–,–
CN1CCC=C(c2nsnc2OCCCCCCN)C1,–,646,3980,–
CNCCCCOc1nsnc1C1=CCCN(C)C1,inactive,7080,–,–
CN1CCC=C(c2nsnc2OCCCCO)C1,inactive,309,–,–
CN1CCC=C(c2nsnc2OCCCCCN)C1,–,1910,44700,–

# More lines, main results first:
Activity [1],IC50 [2] [nM],IC50 [3] [nM],Structure (SMILES),further results
inactive,1070,–,CN1CCC=C(c2nsnc2OCCO)C1,–
inactive,3800,–,CN1CCC=C(c2nsnc2OCCCO)C1,–
–,275,28800,CN1CCC=C(c2nsnc2OCCCCn2cccc2)C1,IC50 [4]: 219 nM; IC50 [5]: 12000 nM; IC50 [8]: 39800 nM; IC50 [7]: 407 nM
–,162,14800,CN1CCC=C(c2nsnc2OCCCN)C1,–
inactive,58.9,–,CCOC(=O)CCCCOc1nsnc1C1=CCCN(C)C1,–
inactive,52.5,–,CCCOc1nsnc1C1=CCCN(C)C1,–
–,1000,110000,CN1CCC=C(c2nsnc2OCCN)C1,–
–,37.2,2140,CN1CCC=C(c2nsnc2OCC#Cc2ccccc2)C1,–
inactive,141,–,CCOc1nsnc1C1=CCCN(C)C1,–
